From ChEMBL document CHEMBL4270594, “Design, synthesis and pharmacological evaluation of new 3-(1H-benzimidazol-2-yl)quinolin-2(1H)-one derivatives as potential antitumor agents” (Eur J Med Chem, 2018)
Activity calls are given as the source filed them. No cut-off for these calls is given here.

Tests used:
Mus musculus [1] = test: Effect on caspase-3 protein expression in tumor tissues of Balb/c nude mouse xenografted with human Bel7404 cells at 25 to 50 mg/kg, ip bid for 20 days measured on day 21 by Western blot analysis; assay type: functional, organism-based
BEL-7404 tumor cell line [2] = test: Antitumor activity against human Bel7404 cells xenografted in Balb/c nude mouse assessed as relative tumor volume increment rate at 50 mg/kg, ip bid for 20 days measured on day 21 post last dose relative to control; assay type: functional
BEL-7404 tumor cell line [3] = test: Cell cycle arrest in human Bel7404 cells assessed as accumulation at G2-phase at 9 uM after 48 hrs by propidium iodide staining based flow cytometry (reference value: 18.84%); assay type: functional
Mus musculus [4] = test: Upregulation of Bax protein expression in tumor tissues of Balb/c nude mouse xenografted with human Bel7404 cells at 25 to 50 mg/kg, ip bid for 20 days measured on day 21 by Western blot analysis; assay type: functional, organism-based
Mus musculus [5] = test: Downregulation of caspase-9 protein expression in tumor tissues of Balb/c nude mouse xenografted with human Bel7404 cells at 25 to 50 mg/kg, ip bid for 20 days measured on day 21 by Western blot analysis; assay type: functional, organism-based
BEL-7404 tumor cell line [6] = test: Antitumor activity against human Bel7404 cells xenografted in Balb/c nude mouse assessed as tumor growth inhibition at 25 mg/kg, ip bid for 20 days measured on day 21 post last dose relative to control; assay type: functional; conditions: BEL-7404, ip, read-out: TGI
HepG2 [7] = test: Cell cycle arrest in human HepG2 cells assessed as accumulation at S-phase at 6 uM after 48 hrs by propidium iodide staining based flow cytometry (reference value: 30.49%); assay type: functional
HepG2 [8] = test: Upregulation of caspase-9 protein expression in human HepG2 cells at 6 to 10 uM after 12 hrs by Western blot analysis; assay type: functional, cell-based
Summary of the method: (§1)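 HepG2 cell lysates after compound treatment analyzed by western blot for the target protein, compared with untreated negative control.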

HepG2 [9] = test: Cell cycle arrest in human HepG2 cells assessed as accumulation at G1-phase at 6 uM after 48 hrs by propidium iodide staining based flow cytometry (reference value: 50.47%); assay type: functional
HepG2 [10] = test: Cell cycle arrest in human HepG2 cells assessed as accumulation at G2/M phase after 48 hrs by propidium iodide staining based flow cytometry; assay type: functional
Mus musculus [11] = test: Upregulation of Bax protein expression in tumor tissues of Balb/c nude mouse xenografted with human NCI-H460 cells at 25 to 50 mg/kg, ip bid for 13 days measured on day 14 by Western blot analysis; assay type: functional, organism-based
Summary of the method: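 Tumors from NCI-H460 xenografted BALB/c nude mice (25 or 50 mg/kg, vehicle 5% DMSO in saline) collected at day 14; protein levels in tumor tissue determined by western blot versus vehicle control.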

HepG2 [12] = test: Induction of apoptosis in human HepG2 cells assessed as morphological changes at 6 to 10 uM after 12 hrs by […] staining based fluorescence microscopic method; assay type: functional, cell-based
Summary of the method: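 HepG2 cells treated for 12 h, stained with Hoechst 33258 and viewed by fluorescence microscopy for nuclear blue fluorescence and apoptotic morphology, compared with untreated cells.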

HepG2 [13] = test: Cell cycle arrest in human HepG2 cells assessed as accumulation at S-phase at 10 uM after 48 hrs by propidium iodide staining based flow cytometry (reference value: 30.49%); assay type: functional
HepG2 [14] = test: Cell cycle arrest in human HepG2 cells assessed as accumulation at G1-phase at 10 uM after 48 hrs by propidium iodide staining based flow cytometry (reference value: 50.47%); assay type: functional
HepG2 [15] = test: Induction of apoptosis in human HepG2 cells assessed as early apoptotic cells at 6 uM after 24 hrs by Annexin V-FITC/ propidium iodide staining based flow cytometry (reference value: 6.5%); assay type: functional
HepG2 [16] = test: Cell cycle arrest in human HepG2 cells assessed as accumulation at G2-phase at 6 uM after 48 hrs by propidium iodide staining based flow cytometry (reference value: 19.04%); assay type: functional
HepG2 [17] = test: Upregulation of PARP protein expression in human HepG2 cells at 6 to 10 uM after 12 hrs by Western blot analysis; assay type: functional, cell-based; summary of the method: as §1
HepG2 [18] = test: Induction of apoptosis in human HepG2 cells assessed as necrotic cells at 10 uM after 24 hrs by Annexin V-FITC/ propidium iodide staining based flow cytometry (reference value: 0.28%); assay type: functional
HepG2 [19] = test: Downregulation of CDK1 protein expression in human HepG2 cells at 6 to 10 uM after 12 hrs by Western blot analysis; assay type: functional, cell-based
HepG2 [20] = test: Induction of intracellular calcium level in human HepG2 cells at 6 to 10 uM after 24 hrs by Fluo3-AM staining based fluorescence microscopic method; assay type: functional, cell-based
HepG2 [21] = test: Induction of apoptosis in human HepG2 cells assessed as late apoptotic cells at 10 uM after 24 hrs by Annexin V-FITC/ propidium iodide staining based flow cytometry (reference value: 1.91%); assay type: functional
HepG2 [22] = test: Induction of mitochondrial cytochrome-c release in to cytotol in human HepG2 cells at 6 to 10 uM after 12 hrs by Western blot analysis; assay type: functional, cell-based
HepG2 [23] = test: Cell cycle arrest in human HepG2 cells assessed as accumulation at S-phase at 8 uM after 48 hrs by propidium iodide staining based flow cytometry (reference value: 30.49%); assay type: functional
HepG2 [24] = test: Downregulation of Cyclin-B1 protein expression in human HepG2 cells at 6 to 10 uM after 12 hrs by Western blot analysis; assay type: functional, cell-based
HepG2 [25] = test: Upregulation of p27 protein expression in human HepG2 cells at 6 to 10 uM after 12 hrs by Western blot analysis; assay type: functional, cell-based; summary of the method: as §1
HepG2 [26] = test: Upregulation of p21 protein expression in human HepG2 cells at 6 to 10 uM after 12 hrs by Western blot analysis; assay type: functional, cell-based; summary of the method: as §1
Mus musculus [27] = test: Upregulation of APAF-1 protein expression in tumor tissues of Balb/c nude mouse xenografted with human NCI-H460 cells at 25 to 50 mg/kg, ip bid for 13 days measured on day 14 by Western blot analysis; assay type: functional, organism-based
HepG2 [28] = test: Upregulation of caspase-3 protein expression in human HepG2 cells at 6 to 10 uM after 12 hrs by Western blot analysis; assay type: functional, cell-based; summary of the method: as §1
HepG2 [29] = test: Induction of apoptosis in human HepG2 cells assessed as late apoptotic cells at 6 uM after 24 hrs by Annexin V-FITC/ propidium iodide staining based flow cytometry (reference value: 1.91%); assay type: functional
HepG2 [30] = test: Induction of apoptosis in human HepG2 cells assessed as membrane blebbing at 6 to 10 uM after 12 hrs by acridine orange/ethidium bromide staining based fluorescence microscopic method; assay type: functional, cell-based
Summary of the method: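 HepG2 cells stained with acridine orange/ethidium bromide and examined by fluorescence microscopy; nuclei scored as yellow/green or orange, with pycnosis, membrane blebbing and cell budding taken as apoptotic morphology.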

HepG2 [31] = test: Induction of apoptosis in human HepG2 cells assessed as early apoptotic cells at 10 uM after 24 hrs by Annexin V-FITC/ propidium iodide staining based flow cytometry (reference value: 6.5%); assay type: functional
HepG2 [32] = test: Upregulation of Bax protein expression in human HepG2 cells at 6 to 10 uM after 12 hrs by Western blot analysis; assay type: functional, cell-based; summary of the method: as §1
HepG2 [33] = test: Induction of apoptosis in human HepG2 cells assessed as live cells at 6 uM after 24 hrs by Annexin V-FITC/ propidium iodide staining based flow cytometry (reference value: 91.31%); assay type: functional

Structure (SMILES): O=c1[nH]c2cc3c(cc2cc1-c1nc2cc(Cl)ccc2[nH]1)OCO3
- Activity (Mus musculus [1]): inactive
- T/C (BEL-7404 tumor cell line [2]): 44.8%
- Activity (BEL-7404 tumor cell line [3]): 30.58%
- Activity (Mus musculus [4]): inactive
- Activity (Mus musculus [5]): Active
- inhibition in vivo at 25 mg/kg (BEL-7404 tumor cell line [6]): 41.2%

Structure (SMILES): O=c1[nH]c2ccccc2cc1-c1nc2cc(Cl)ccc2[nH]1
- Activity (HepG2 [7]): 29.48%
- Activity (HepG2 [8]): Active
- Activity (HepG2 [9]): 41.52%
- Activity (HepG2 [10]): Dose-dependent effect
- Activity (Mus musculus [11]): Active
- Activity (HepG2 [12]): Active
- Activity (HepG2 [13]): 27.24%
- Activity (HepG2 [14]): 23.66%
- Activity (HepG2 [15]): 20.22%
- Activity (HepG2 [16]): 39%
- Activity (HepG2 [17]): Active
- Activity (HepG2 [18]): 0.45%
- Activity (HepG2 [19]): Active
- Activity (HepG2 [20]): Active
- Activity (HepG2 [21]): 16.68%
- Activity (HepG2 [22]): Active
- Activity (HepG2 [23]): 29.19%
- Activity (HepG2 [24]): Active
- Activity (HepG2 [25]): Active
- Activity (HepG2 [26]): Active
- Activity (Mus musculus [27]): Active
- Activity (HepG2 [28]): Active
- Activity (HepG2 [29]): 10.4%
- Activity (HepG2 [30]): Active
- Activity (HepG2 [31]): 45.57%
- Activity (HepG2 [32]): Active
- Activity (HepG2 [33]): 68.62%
